Experimental data of several laboratories.
Target: Glycogen synthase kinase-3 beta (GSK3B, Homo sapiens, UniProt P49841)

Compound	effect on	mode	technique	tested at	endpoint	value
O=C(O)c1cn(C2CC2)c2cc(N3CCNCC3)c(F)cc2c1=O	enzyme activity	inhibitor	ADP detection	100 µM	inhibition	18.7%
COc1ccc(CNC(=O)Nc2ncc([N+](=O)[O-])s2)cc1	cell-free assay	–	–	0.5 µM	remaining signal	40.2%
CN(C)c1ncnc(-c2ccc3nc(Nc4cc(CN5CCN(C(=O)CC(F)(F)F)CC5)ccn4)[nH]c3c2)c1Cl	cell-free assay	–	competition with immobilised ligand	1 µM	remaining binding	100%
CC(C)c1ccc(NC(=O)c2cccs2)c(-c2nc3ccccc3[nH]c2=O)c1	enzyme activity	inhibitor	–	1 µM	activity vs control	128%
CCC(=O)N[C@@H]1CC[C@H](C(=O)N(C)c2ccc(-c3nc4ccccc4o3)cc2)C1	cell-free assay	–	competition with immobilised ligand	1 µM	remaining binding	96%
O=c1cc(-c2cccc3c2Sc2ccccc2S3)oc(N2CCOCC2)c1	enzyme activity	inhibitor	–	0.5 µM	remaining activity	98.7%
Cc1sc(C(=O)NC2COC2)cc1-n1cc(NC(=O)Nc2c(F)cccc2Cl)cn1	enzyme activity	inhibitor	–	10 µM	remaining activity	94.9%
FC(F)c1nc2ccccc2n1-c1nc(N2CCOCC2)nc(N2CCOCC2)n1	enzyme activity	inhibitor	–	10 µM	remaining activity	79%
COc1cc(Cl)c(C(=O)N[C@@H](CN[C@H]2CC[C@@H](N)CC2)Cc2ccc(C#N)cc2)cc1-c1ccc(CN[C@H](C)c2ccc(C)cc2)o1	enzyme activity	inhibitor	–	1 µM	remaining activity	101%
Cc1cc(-n2nc(Cc3cc(F)cc(C(F)(F)F)c3)nc2C)ccc1C(N)=O	cell-free assay	–	competition with immobilised ligand	1 µM	remaining binding	98%
CCN(CC)CCNC(=O)c1c(C)[nH]c(/C=C2\C(=O)Nc3ccc(Cl)cc32)c1C	enzyme activity	inhibitor	–	0.5 µM	remaining activity	93.1%
CCCOc1ccc([C@H]2[C@H](C(=O)O)[C@@H](c3ccc4c(c3)OCO4)CN2CC(=O)Nc2c(CC)cccc2CC)cc1	cell-free assay	–	competition with immobilised ligand	1 µM	remaining binding	73%
O=C(O)c1cc(-c2ccc(F)cc2F)ccc1O	enzyme activity	inhibitor	ADP detection	100 µM	inhibition	38.6%
Cc1cc(NC(=O)c2cccc3cc(-c4cccc5[nH]nc(N)c45)ccc23)ccc1F	enzyme activity	inhibitor	–	0.1 µM	activity vs control	85%
OCc1ccccn1	enzyme activity	inhibitor	ADP detection	100 µM	inhibition	4.4%
O=C1Nc2ccc(Cl)cc2C1=Cc1cc(Cl)c(O)c(Cl)c1	cell-free assay	–	–	0.5 µM	remaining signal	80.8%
CN1CCOC(c2ccccc2)c2ccccc2C1 (stereo not shown)	enzyme activity	inhibitor	ADP detection	100 µM	inhibition	12.9%
COc1cc(/C=C/C(=O)CC(=O)/C=C/c2ccc(O)c(OC)c2)ccc1O	enzyme activity	inhibitor	–	1 µM	activity vs control	105%
N#C[C@@H]1C[C@@H]2C[C@@H]2N1C(=O)[C@@H](N)C12CC3CC(CC(O)(C3)C1)C2	enzyme activity	inhibitor	ADP detection	100 µM	inhibition	8.2%

Compound	effect on	mode	technique	tested at	endpoint	value
O=C1NC(=O)c2cc(Nc3ccc(F)cc3)c(Nc3ccc(F)cc3)cc21	cell-free assay	–	–	0.5 µM	remaining signal	89.2%
CCCOc1ccc(OC)c(F)c1C(=O)c1ccc(C(=O)N[C@@H]2CNC[C@H]2NC(=O)c2ccc3[nH]ncc3c2)cc1	enzyme activity	inhibitor	–	10 µM	remaining activity	67%
O=Nc1c(-c2c(O)[nH]c3ccccc23)[nH]c2ccccc12	cell-free assay	–	–	0.5 µM	remaining signal	27.3%
C[C@@H]1CN(c2cc(-c3nn(C)c4ccc(OC5(C)CC5)cc34)ncn2)C[C@H](C)O1	cell-free assay	–	competition with immobilised ligand	1 µM	remaining binding	91%
O=C(Nc1cnn(-c2csc(C(=O)NC3COC3)c2)c1)Nc1ccccc1Cl	enzyme activity	inhibitor	–	5 µM	remaining activity	95%
Cc1ccc(C(=O)Nc2ccc(CN3CCN(C)CC3)c(C(F)(F)F)c2)cc1C#Cc1cnc2cccnn12	enzyme activity	inhibitor	–	23.5 nM	remaining activity	92%
COc1cc(Nc2cnc(C#N)c(O[C@H](C)CN(C)C)n2)ncc1-c1cnn(C)c1	enzyme activity	inhibitor	radiometric	1 µM	remaining activity	90%
C[C@@H](c1cccc(C#N)c1)n1cc(Cl)cc(C(N)=O)c1=N	cell-free assay	–	competition with immobilised ligand	1 µM	remaining binding	88%
Oc1cccc(-c2nc(N3CCOCC3)c3oc4ncccc4c3n2)c1	enzyme activity	inhibitor	–	10 µM	remaining activity	48%
CNC(=O)c1cc(Oc2ccc(NC(=O)Nc3ccc(Cl)c(C(F)(F)F)c3)cc2)ccn1	cell-free assay	–	–	0.5 µM	remaining signal	101%
Nc1ncnc2c1ncn2[C@@H]1O[C@H](COP(=O)(O)OP(=O)(O)OP(=O)(O)O)[C@@H](O)[C@H]1O	enzyme activity	substrate	radiometric	–	Km	9.3 µM
Cc1ncc([N+](=O)[O-])n1CCO	enzyme activity	inhibitor	ADP detection	100 µM	inhibition	32.8%
O=C1c2ccccc2-c2n[nH]c3cccc1c23	enzyme activity	inhibitor	–	0.5 µM	activity vs control	86.8%
Fc1ccc([C@@H]2CCNC[C@H]2COc2ccc3c(c2)OCO3)cc1	enzyme activity	inhibitor	ADP detection	100 µM	inhibition	0.9%
CN1CCN(c2cnc3c(C4CCN(C(=O)c5ccc(OC(F)(F)F)cc5N)CC4)ncnc3c2)CC1	cell-free assay	–	competition with immobilised ligand	1 µM	remaining binding	100%
COc1cc2c(cc1OC)-c1c(oc3c4c(ccc3c1=O)OC(C)(C)C=C4)CO2	enzyme activity	inhibitor	ADP detection	100 µM	inhibition	10.4%
Cn1cc(Cl)c2c(Oc3c(F)cc(Nc4cc(Cl)nc(N)n4)cc3F)ccnc21	cell-free assay	–	competition with immobilised ligand	0.1 µM	remaining binding	90%
FC(F)(F)Oc1cccc(-c2cnc3ccc(-c4ccncc4)nn23)c1	enzyme activity	inhibitor	radiometric	1 µM	activity vs control	88%
